Experimental data published in ChEMBL document CHEMBL1921685, “Design and synthesis of triazolopyridazines substituted with methylisoquinolinone as selective c-Met kinase inhibitors” (Bioorg Med Chem Lett, 2011).
pIC50: −log10 of the molar value.

Tests used:
[1] = biological target: Hepatocyte growth factor receptor (Homo sapiens, UniProt P08581); experiment: Inhibition of recombinant c-met by HTRF assay
[2] = biological target: Macrophage-stimulating protein receptor (Homo sapiens, UniProt Q04912); experiment: Inhibition of RON
[3] = biological target: T1, Receptor-type tyrosine-protein kinase FLT3 (Homo sapiens, UniProt P36888); experiment: Inhibition of FLT3
T1 sequence (P36888 whole entry): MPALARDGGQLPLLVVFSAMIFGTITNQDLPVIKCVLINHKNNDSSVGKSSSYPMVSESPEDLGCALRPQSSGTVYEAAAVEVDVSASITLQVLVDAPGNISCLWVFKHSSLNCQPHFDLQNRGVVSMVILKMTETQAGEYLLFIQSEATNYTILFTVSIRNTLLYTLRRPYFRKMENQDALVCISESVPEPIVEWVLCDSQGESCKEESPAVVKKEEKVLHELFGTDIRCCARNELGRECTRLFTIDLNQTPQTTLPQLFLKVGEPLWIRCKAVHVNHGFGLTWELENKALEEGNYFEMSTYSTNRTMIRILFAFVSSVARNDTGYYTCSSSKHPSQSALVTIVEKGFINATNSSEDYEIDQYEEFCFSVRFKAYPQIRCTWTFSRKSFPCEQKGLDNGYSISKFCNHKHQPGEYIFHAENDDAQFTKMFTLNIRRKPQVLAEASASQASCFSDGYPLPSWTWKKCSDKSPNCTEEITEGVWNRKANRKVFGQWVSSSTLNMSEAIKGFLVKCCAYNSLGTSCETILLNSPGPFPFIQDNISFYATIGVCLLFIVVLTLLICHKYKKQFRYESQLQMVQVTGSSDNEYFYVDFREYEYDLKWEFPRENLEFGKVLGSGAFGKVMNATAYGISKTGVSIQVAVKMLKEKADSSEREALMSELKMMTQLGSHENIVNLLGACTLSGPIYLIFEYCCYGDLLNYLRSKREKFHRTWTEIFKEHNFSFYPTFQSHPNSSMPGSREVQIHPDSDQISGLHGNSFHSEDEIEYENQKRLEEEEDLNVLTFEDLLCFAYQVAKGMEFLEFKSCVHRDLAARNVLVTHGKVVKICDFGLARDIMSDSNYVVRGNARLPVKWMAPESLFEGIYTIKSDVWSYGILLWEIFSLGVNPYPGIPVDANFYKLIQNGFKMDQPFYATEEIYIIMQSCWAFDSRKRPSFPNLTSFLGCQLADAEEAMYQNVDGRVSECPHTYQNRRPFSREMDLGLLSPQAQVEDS

[4] = biological target: High affinity nerve growth factor receptor (Homo sapiens, UniProt P04629); experiment: Inhibition of TRKA
Aurora kinase A = biological target: T2, Aurora kinase A (Homo sapiens, UniProt O14965); experiment: Inhibition of AurA
T2 sequence (O14965 whole entry): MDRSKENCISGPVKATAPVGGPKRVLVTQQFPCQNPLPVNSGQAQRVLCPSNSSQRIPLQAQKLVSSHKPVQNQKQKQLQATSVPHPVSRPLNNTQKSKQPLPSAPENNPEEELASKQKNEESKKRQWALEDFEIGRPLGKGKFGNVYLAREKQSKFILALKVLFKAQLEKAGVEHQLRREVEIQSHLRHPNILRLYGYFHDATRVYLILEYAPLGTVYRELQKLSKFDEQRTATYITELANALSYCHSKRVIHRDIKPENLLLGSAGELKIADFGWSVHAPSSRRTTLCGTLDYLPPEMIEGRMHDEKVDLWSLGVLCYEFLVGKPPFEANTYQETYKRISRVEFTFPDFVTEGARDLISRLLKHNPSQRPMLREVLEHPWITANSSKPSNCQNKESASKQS

MKN-45 = experiment: Growth inhibition of c-met-amplified human MKN45 cells after 72 hrs by MTS assay; format: functional; conditions: MKN-45, 72 h
SNU-5 = experiment: Growth inhibition of c-met-amplified human SNU5 cells after 72 hrs by MTS assay; format: functional; conditions: SNU-5, 72 h
[5] = Growth inhibition of c-met-amplified human Hs 746T cells after 72 hrs by MTS assay; format: functional; conditions: Hs746T
NCI-N87 = experiment: Growth inhibition of c-met-independent human NCI-N87 cells after 72 hrs by MTS assay; format: functional; conditions: NCI-N87, 72 h
[6] = Cmax in rat at 10 mg/kg, po; format: ADME, organism-based; parameters: dose 10 mg/kg, route oral; conditions: in vivo
In short: (§1)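 Rat pharmacokinetics: 10 mg/kg dose given, three rats per group.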

[7] = AUC in rat at 10 mg/kg, iv; format: ADME, organism-based; parameters: dose 10 mg/kg, route intravenous; conditions: plasma; in short: as §1
[8] = AUC in rat at 10 mg/kg, po; format: ADME, organism-based; parameters: dose 10 mg/kg, route oral; conditions: plasma; in short: as §1
[9] = Clearance in rat at 10 mg/kg, iv; format: ADME, organism-based; parameters: dose 10 mg/kg, route intravenous; conditions: in vivo; in short: as §1
[10] = Oral bioavailability in rat at 10 mg/kg; format: ADME, organism-based; conditions: in vivo; in short: as §1
[11] = Volume of distribution at steady state in rat at 10 mg/kg, iv; format: ADME, organism-based; parameters: dose 10 mg/kg, route intravenous; conditions: in vivo, read-out: Vdss; in short: as §1

Sequence of Hepatocyte growth factor receptor (P08581 whole entry): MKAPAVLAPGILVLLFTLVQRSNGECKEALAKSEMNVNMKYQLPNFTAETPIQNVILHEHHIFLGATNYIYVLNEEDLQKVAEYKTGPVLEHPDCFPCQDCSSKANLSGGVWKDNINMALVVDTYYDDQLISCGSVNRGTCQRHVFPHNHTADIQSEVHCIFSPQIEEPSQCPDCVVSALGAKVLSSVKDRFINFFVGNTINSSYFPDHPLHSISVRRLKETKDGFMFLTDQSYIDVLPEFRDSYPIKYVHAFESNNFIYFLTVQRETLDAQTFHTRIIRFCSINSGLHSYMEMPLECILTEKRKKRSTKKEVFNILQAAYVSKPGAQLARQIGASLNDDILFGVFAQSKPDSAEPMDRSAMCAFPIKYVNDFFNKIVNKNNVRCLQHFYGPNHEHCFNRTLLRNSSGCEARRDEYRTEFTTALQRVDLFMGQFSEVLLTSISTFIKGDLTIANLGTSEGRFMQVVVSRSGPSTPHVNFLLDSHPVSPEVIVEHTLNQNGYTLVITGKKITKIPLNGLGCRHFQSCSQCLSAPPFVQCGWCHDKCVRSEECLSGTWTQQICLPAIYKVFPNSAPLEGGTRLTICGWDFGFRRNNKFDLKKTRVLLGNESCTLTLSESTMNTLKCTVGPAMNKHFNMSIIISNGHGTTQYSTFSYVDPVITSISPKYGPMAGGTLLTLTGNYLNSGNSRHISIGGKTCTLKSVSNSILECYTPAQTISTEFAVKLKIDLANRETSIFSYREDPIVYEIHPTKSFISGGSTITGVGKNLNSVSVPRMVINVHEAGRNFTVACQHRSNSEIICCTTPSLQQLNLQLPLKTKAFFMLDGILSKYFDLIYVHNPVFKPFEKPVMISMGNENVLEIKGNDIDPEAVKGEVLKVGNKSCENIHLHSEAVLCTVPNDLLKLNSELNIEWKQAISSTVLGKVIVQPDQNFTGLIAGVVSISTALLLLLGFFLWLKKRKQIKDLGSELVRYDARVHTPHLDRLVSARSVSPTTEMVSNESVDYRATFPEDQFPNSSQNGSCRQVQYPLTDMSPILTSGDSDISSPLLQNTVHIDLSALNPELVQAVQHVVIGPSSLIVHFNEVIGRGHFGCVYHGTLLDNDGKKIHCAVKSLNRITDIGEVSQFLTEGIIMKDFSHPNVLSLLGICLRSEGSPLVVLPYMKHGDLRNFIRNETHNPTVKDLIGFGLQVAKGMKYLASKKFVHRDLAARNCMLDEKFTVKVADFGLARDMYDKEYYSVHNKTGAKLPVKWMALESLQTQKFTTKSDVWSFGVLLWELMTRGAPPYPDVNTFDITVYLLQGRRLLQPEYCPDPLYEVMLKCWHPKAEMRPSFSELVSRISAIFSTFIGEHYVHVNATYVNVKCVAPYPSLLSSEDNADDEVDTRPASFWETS
Sequence of Macrophage-stimulating protein receptor (Q04912 25-304 limits assumed): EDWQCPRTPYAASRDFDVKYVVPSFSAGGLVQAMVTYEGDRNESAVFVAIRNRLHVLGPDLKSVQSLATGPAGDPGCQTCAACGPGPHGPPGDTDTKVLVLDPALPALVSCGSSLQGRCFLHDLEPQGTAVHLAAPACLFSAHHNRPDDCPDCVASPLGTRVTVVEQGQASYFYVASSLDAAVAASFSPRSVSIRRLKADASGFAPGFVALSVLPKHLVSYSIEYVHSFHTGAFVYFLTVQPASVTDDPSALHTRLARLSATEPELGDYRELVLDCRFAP
Sequence of Macrophage-stimulating protein receptor (Q04912 310-1400 limits assumed): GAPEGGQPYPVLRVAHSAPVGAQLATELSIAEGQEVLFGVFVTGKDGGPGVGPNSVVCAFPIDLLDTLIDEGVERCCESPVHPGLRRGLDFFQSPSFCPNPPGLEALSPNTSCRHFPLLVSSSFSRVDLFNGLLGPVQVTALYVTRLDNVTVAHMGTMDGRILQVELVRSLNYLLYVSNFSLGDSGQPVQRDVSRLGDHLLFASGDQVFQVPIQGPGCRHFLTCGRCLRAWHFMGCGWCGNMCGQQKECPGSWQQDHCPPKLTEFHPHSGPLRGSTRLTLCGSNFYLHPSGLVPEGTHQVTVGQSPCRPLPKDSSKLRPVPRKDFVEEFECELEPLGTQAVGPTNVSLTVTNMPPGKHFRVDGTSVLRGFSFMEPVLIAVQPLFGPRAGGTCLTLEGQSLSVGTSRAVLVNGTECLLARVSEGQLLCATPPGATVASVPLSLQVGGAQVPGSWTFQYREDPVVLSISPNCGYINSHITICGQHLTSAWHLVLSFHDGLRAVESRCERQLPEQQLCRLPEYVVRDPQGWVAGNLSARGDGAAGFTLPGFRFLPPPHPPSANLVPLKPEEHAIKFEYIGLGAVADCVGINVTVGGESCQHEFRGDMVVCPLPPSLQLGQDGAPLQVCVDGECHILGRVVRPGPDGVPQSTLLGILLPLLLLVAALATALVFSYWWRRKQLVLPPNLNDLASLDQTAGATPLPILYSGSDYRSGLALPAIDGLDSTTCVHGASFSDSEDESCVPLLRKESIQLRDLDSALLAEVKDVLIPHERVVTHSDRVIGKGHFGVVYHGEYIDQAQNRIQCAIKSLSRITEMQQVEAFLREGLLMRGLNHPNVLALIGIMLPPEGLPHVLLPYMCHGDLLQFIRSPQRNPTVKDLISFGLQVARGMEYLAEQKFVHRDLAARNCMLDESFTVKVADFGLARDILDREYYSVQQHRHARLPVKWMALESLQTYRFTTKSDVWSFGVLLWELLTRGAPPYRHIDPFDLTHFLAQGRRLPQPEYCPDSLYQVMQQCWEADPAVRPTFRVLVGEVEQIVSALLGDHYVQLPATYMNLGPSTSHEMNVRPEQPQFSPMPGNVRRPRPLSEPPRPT
Sequence of High affinity nerve growth factor receptor (P04629 whole entry): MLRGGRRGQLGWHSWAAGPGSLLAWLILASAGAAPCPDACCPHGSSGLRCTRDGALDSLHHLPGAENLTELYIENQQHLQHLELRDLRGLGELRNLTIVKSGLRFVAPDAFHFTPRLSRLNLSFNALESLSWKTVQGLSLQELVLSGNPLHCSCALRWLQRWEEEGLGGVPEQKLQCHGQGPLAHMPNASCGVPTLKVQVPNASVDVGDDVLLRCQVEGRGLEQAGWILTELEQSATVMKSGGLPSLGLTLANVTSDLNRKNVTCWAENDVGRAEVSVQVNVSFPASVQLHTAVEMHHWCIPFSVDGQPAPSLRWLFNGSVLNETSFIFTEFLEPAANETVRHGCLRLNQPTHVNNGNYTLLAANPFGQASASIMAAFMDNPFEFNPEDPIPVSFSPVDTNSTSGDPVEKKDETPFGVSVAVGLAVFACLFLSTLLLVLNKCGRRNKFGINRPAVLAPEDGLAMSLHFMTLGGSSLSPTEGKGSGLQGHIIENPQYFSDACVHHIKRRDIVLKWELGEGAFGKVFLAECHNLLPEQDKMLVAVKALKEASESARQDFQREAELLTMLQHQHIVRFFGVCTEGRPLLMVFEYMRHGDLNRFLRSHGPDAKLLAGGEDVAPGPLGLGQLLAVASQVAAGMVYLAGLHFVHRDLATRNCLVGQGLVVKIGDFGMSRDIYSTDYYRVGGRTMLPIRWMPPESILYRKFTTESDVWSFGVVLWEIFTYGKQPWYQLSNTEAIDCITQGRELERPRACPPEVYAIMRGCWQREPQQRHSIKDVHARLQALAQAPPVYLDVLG

pIC50 [1] | GI50 (MKN-45) | GI50 (SNU-5) | SMILES | GI50 [5] | GI50 (NCI-N87) | also measured
8.30 |  |  | O=c1[nH]ccc2c(Cc3nnc4ccc(-c5cn[nH]c5)nn34)cccc12 |  |  | 
8.52 | 38 nM | 59 nM | O=c1[nH]ccc2c(Cc3nnc4ccc(-c5ccccc5)nn34)cccc12 | 71 nM | > 10000 nM | pIC50 [2]: < 5.00; pIC50 [3]: < 5.00; pIC50 [4]: < 5.00; pIC50 (Aurora kinase A): < 5.00; Cmax [6]: 300 ng/mL; AUC [7]: 11200 ng·h/mL; AUC [8]: 3900 ng·h/mL; clearance [9]: 13.3 mL/min/kg; bioavailability [10]: 35%; Vd [11]: 6.4 L/kg
8.40 | 32 nM | 56 nM | O=c1[nH]ccc2c(Cc3nnc4ccc(-c5ccsc5)nn34)cccc12 | 170 nM | > 10000 nM | 
8.30 | 420 nM | 450 nM | O=c1[nH]ccc2c(Cc3nnc4ccc(-c5cccnc5)nn34)cccc12 | 400 nM | > 10000 nM | 
7.14 |  |  | Cc1ccccc1-c1ccc2nnc(Cc3cccc4c(=O)[nH]ccc34)n2n1 |  |  | 
8.40 |  |  | O=c1[nH]ccc2c(Cc3nnc4ccc(-c5ccccc5Cl)nn34)cccc12 |  |  | 
8.15 | 11 nM | 19 nM | O=c1[nH]ccc2c(Cc3nnc4ccc(-c5cccc(Cl)c5)nn34)cccc12 | 53 nM | > 10000 nM | 
8.52 | 42 nM | 52 nM | O=c1[nH]ccc2c(Cc3nnc4ccc(-c5cccc(F)c5)nn34)cccc12 | 130 nM | > 10000 nM | 
8.40 |  |  | O=c1[nH]ccc2c(Cc3nnc4ccc(-c5cccc([N+](=O)[O-])c5)nn34)cccc12 |  |  | 
8.52 | 36 nM | 120 nM | N#Cc1cccc(-c2ccc3nnc(Cc4cccc5c(=O)[nH]ccc45)n3n2)c1 | 59 nM | > 10000 nM | 
8.52 | 470 nM | 1100 nM | O=c1[nH]ccc2c(Cc3nnc4ccc(-c5cccc(O)c5)nn34)cccc12 | 600 nM | > 10000 nM | 
8.30 | 95 nM | 130 nM | COc1cccc(-c2ccc3nnc(Cc4cccc5c(=O)[nH]ccc45)n3n2)c1 | 100 nM | > 10000 nM | 

The remaining lines, values behind:

SMILES | pIC50 [1] | GI50 (MKN-45) | GI50 (SNU-5) | GI50 [5] | GI50 (NCI-N87) | also measured
Cn1cc(-c2ccc3nnc(Cc4cccc5c(=O)[nH]ccc45)n3n2)cn1 | 8.70 | 130 nM | 690 nM | 64 nM | > 10000 nM | pIC50 [2]: < 5.00; pIC50 [3]: < 5.00; pIC50 [4]: < 5.00; pIC50 (Aurora kinase A): < 5.00
O=c1[nH]ccc2c(Cc3nnc4ccc(-c5cnn(CCO)c5)nn34)cccc12 | 8.70 |  |  |  |  | 
O=c1[nH]ccc2c(Cc3nnc4ccc(-c5cnn(C6CCNCC6)c5)nn34)cccc12 | 7.57 |  |  |  |  | 
O=c1[nH]ccc2c(Cc3nnc4ccc(N5CCCC5)nn34)cccc12 | 7.57 |  |  |  |  | 
O=c1[nH]ccc2c(Cc3nnc4ccc(N5CCCCC5)nn34)cccc12 | 7.54 |  |  |  |  | 
O=c1[nH]ccc2c(Cc3nnc4ccc(-c5csc6ccccc56)nn34)cccc12 | 7.85 |  |  |  |  | 
Cn1ccc2c(Cc3nnc4ccc(-c5cccc(F)c5)nn34)cccc2c1=O | 7.14 |  |  |  |  | 
CCn1ccc2c(Cc3nnc4ccc(-c5cccc(F)c5)nn34)cccc2c1=O | 7.14 |  |  |  |  | 
